# Results: ChEMBL document CHEMBL3351534, “Design, synthesis and antimycobacterial evaluation of 1-(4-(2-substitutedthiazol-4-yl)phenethyl)-4-(3-(4-substitutedpiperazin-1-yl)alkyl)piperazine hybrid analogues” (Eur J Med Chem, 2014)
# Tests used:
# [1] = system: Mycobacterium tuberculosis; experiment: Antimycobacterial activity against Mycobacterium tuberculosis H37Rv after 5 days by MABA method; assay type: functional; details: 120 h
# Procedure, shortened: (§1)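 MABA in 96-well plates against M. tuberculosis H37Rv. Compounds serially diluted 1:2 across columns, inoculum added, with medium-only and 3–5% DMSO solvent controls. Incubated 37 °C for 5 days. A 1:1 mix of 10× Alamar Blue and 10% Tween 80 was added and plates were reincubated 24 h at 37 °C. Blue read as no growth, pink as growth. MIC read from colour.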
# [2] = Selectivity index, ratio of IC50 for mouse RAW264.7 cells to MIC for Mycobacterium tuberculosis H37Rv; assay type: toxicity; details: read-out: Selectivity Index
# Procedure, shortened: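 SI = IC50/MIC. IC50 comes from an MTT assay on RAW 264.7 cells, with viability read as conversion of MTT to formazan after 72 h exposure and % inhibition recorded at 50 µg/mL. MIC comes from the M. tuberculosis H37Rv MABA (5 days at 37 °C, Alamar Blue colour read-out).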
# [3] = system: Mycobacterium tuberculosis; experiment: Antimycobacterial activity against Mycobacterium tuberculosis H37Rv assessed as inhibition of microbial growth at 6.25 ug/mL after 5 days by MABA method; assay type: functional; details: 120 h; procedure, shortened: as §1
# [4] = Toxicity against mouse RAW264.7 cells assessed as inhibition of cell viability at 50 ug/mL after 72 hrs by MTT assay; assay type: cell-based; details: read-out: INH
# Procedure, shortened: (§2)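 RAW 264.7 cells were exposed to compounds for 72 h. Viability was then scored by the cells' conversion of MTT into a formazan product, using a non-radioactive cell proliferation kit. Results were expressed as percentage growth inhibition at a single high concentration and as an approximate IC50.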
# [5] = Toxicity against mouse RAW264.7 cells assessed as inhibition of cell viability after 72 hrs by MTT assay; assay type: cell-based; procedure, shortened: as §2
# [6] = system: Mycobacterium tuberculosis; experiment: Antimycobacterial activity against Mycobacterium tuberculosis H37Rv assessed as inhibition of microbial growth at 3.125 ug/mL after 5 days by MABA method; assay type: functional; details: 120 h; procedure, shortened: as §1
# [7] = system: Mycobacterium tuberculosis; experiment: Antimycobacterial activity against Mycobacterium tuberculosis H37Rv assessed as inhibition of microbial growth at 1.56 ug/mL after 5 days by MABA method; assay type: functional; details: 120 h; procedure, shortened: as §1
structure (smiles),measurement,setting,value
Cc1nc(-c2ccc(CCN3CCN(CCCN4CCN(c5ccccc5)CC4)CC3)cc2)cs1,MIC,[1],25 mg/L
CNc1nc(-c2ccc(CCN3CCN(CCCN4CCN(c5ccc([N+](=O)[O-])cc5)CC4)CC3)cc2)cs1,MIC,[1],12.5 mg/L
Cc1nc(-c2ccc(CCN3CCN(CCCN4CCN(C(c5ccccc5)c5ccccc5)CC4)CC3)cc2)cs1,selectivity ratio,[2],> 7
same,inhibition at 6.25 µg/mL,[3],99%
same,"cytotoxicity at 72 h, 50 ug/mL",[4],42.8%
same,MIC,[1],6.25 mg/L
same,IC50 at 72 h,[5],> 50 mg/L
Nc1nc(-c2ccc(CCN3CCN(CCCN4CCN(c5ccccc5Cl)CC4)CC3)cc2)cs1,MIC,[1],50 mg/L
CNc1nc(-c2ccc(CCN3CCN(CCCCN4CCN(c5ccc([N+](=O)[O-])cc5)CC4)CC3)cc2)cs1,MIC,[1],50 mg/L
Nc1nc(-c2ccc(CCN3CCN(CCCCCN4CCN(c5ccc([N+](=O)[O-])cc5)CC4)CC3)cc2)cs1,selectivity ratio,[2],> 7
same,inhibition at 6.25 µg/mL,[3],99%
same,"cytotoxicity at 72 h, 50 ug/mL",[4],44.6%
same,MIC,[1],6.25 mg/L
same,IC50 at 72 h,[5],> 50 mg/L
Nc1nc(-c2ccc(CCN3CCN(CCCCN4CCN(c5ccccc5)CC4)CC3)cc2)cs1,MIC,[1],25 mg/L
Nc1nc(-c2ccc(CCN3CCN(CCCN4CCN(c5ccc([N+](=O)[O-])cc5)CC4)CC3)cc2)cs1,selectivity ratio,[2],> 7
same,inhibition at 6.25 µg/mL,[3],99%
same,"cytotoxicity at 72 h, 50 ug/mL",[4],36.5%
same,MIC,[1],6.25 mg/L
same,IC50 at 72 h,[5],> 50 mg/L
Cc1nc(-c2ccc(CCN3CCN(CCCN4CCN(c5ccccn5)CC4)CC3)cc2)cs1,MIC,[1],50 mg/L
NNC(=O)c1ccncc1 [ISONIAZID],MIC,[1],0.05 mg/L
CNc1nc(-c2ccc(CCN3CCN(CCCCN4CCN(c5ccccn5)CC4)CC3)cc2)cs1,MIC,[1],25 mg/L
Cc1nc(-c2ccc(CCN3CCN(CCCN4CCN(c5ccccc5Cl)CC4)CC3)cc2)cs1,MIC,[1],50 mg/L
CNc1nc(-c2ccc(CCN3CCN(CCCN4CCN(c5ccccc5)CC4)CC3)cc2)cs1,MIC,[1],50 mg/L
Nc1nc(-c2ccc(CCN3CCN(CCCCN4CCN(c5ccccn5)CC4)CC3)cc2)cs1,MIC,[1],12.5 mg/L
CNc1nc(-c2ccc(CCN3CCN(CCCCN4CCN(C(c5ccccc5)c5ccccc5)CC4)CC3)cc2)cs1,MIC,[1],50 mg/L
CNc1nc(-c2ccc(CCN3CCN(CCCN4CCN(c5ccccn5)CC4)CC3)cc2)cs1,MIC,[1],12.5 mg/L
Nc1nc(-c2ccc(CCN3CCN(CCCCN4CCN(c5ccc([N+](=O)[O-])cc5)CC4)CC3)cc2)cs1,MIC,[1],12.5 mg/L
CO[C@H]1/C=C/O[C@@]2(C)Oc3c(C)c(O)c4c(O)c(c(/C=N/N5CCN(C)CC5)c(O)c4c3C2=O)NC(=O)/C(C)=C\C=C\[C@H](C)[C@H](O)[C@@H](C)[C@@H](O)[C@@H](C)[C@H](OC(C)=O)[C@@H]1C [RIFAMPIN],MIC,[1],0.1 mg/L
CNc1nc(-c2ccc(CCN3CCN(CCCCN4CCN(c5ccccc5)CC4)CC3)cc2)cs1,MIC,[1],12.5 mg/L
CNc1nc(-c2ccc(CCN3CCN(CCCN4CCN(c5ccccc5Cl)CC4)CC3)cc2)cs1,MIC,[1],12.5 mg/L
Cc1nc(-c2ccc(CCN3CCN(CCCN4CCN(c5ccc([N+](=O)[O-])cc5)CC4)CC3)cc2)cs1,MIC,[1],50 mg/L
Nc1nc(-c2ccc(CCN3CCN(CCCCN4CCN(c5ccccc5Cl)CC4)CC3)cc2)cs1,MIC,[1],50 mg/L
Nc1nc(-c2ccc(CCN3CCN(CCCN4CCN(c5ccccn5)CC4)CC3)cc2)cs1,selectivity ratio,[2],> 15
same,"cytotoxicity at 72 h, 50 ug/mL",[4],38.1%
same,inhibition at 3.125 µg/mL,[6],99%
same,MIC,[1],3.12 mg/L
same,IC50 at 72 h,[5],> 50 mg/L
Nc1nc(-c2ccc(CCN3CCN(CCCN4CCN(c5ccccc5)CC4)CC3)cc2)cs1,selectivity ratio,[2],> 15
same,"cytotoxicity at 72 h, 50 ug/mL",[4],35.6%
same,inhibition at 3.125 µg/mL,[6],99%
same,MIC,[1],3.12 mg/L
same,IC50 at 72 h,[5],> 50 mg/L
Nc1nc(-c2ccc(CCN3CCN(CCCN4CCN(C(c5ccccc5)c5ccccc5)CC4)CC3)cc2)cs1,selectivity ratio,[2],> 15
same,"cytotoxicity at 72 h, 50 ug/mL",[4],38.4%
same,inhibition at 3.125 µg/mL,[6],99%
same,MIC,[1],3.12 mg/L
same,IC50 at 72 h,[5],> 50 mg/L
Nc1nc(-c2ccc(CCN3CCN(CCCCN4CCN(C(c5ccccc5)c5ccccc5)CC4)CC3)cc2)cs1,selectivity ratio,[2],> 15
same,"cytotoxicity at 72 h, 50 ug/mL",[4],46.4%
same,inhibition at 3.125 µg/mL,[6],99%
same,MIC,[1],3.12 mg/L
same,IC50 at 72 h,[5],> 50 mg/L
CNc1nc(-c2ccc(CCN3CCN(CCCCN4CCN(c5ccccc5Cl)CC4)CC3)cc2)cs1,selectivity ratio,[2],> 15
same,"cytotoxicity at 72 h, 50 ug/mL",[4],40.4%
same,inhibition at 3.125 µg/mL,[6],99%
same,MIC,[1],3.12 mg/L
same,IC50 at 72 h,[5],> 50 mg/L
CNc1nc(-c2ccc(CCN3CCN(CCCN4CCN(C(c5ccccc5)c5ccccc5)CC4)CC3)cc2)cs1,selectivity ratio,[2],> 30
same,"cytotoxicity at 72 h, 50 ug/mL",[4],31.8%
same,MIC,[1],1.56 mg/L
same,IC50 at 72 h,[5],> 50 mg/L
same,inhibition at 1.56 µg/mL,[7],99%
